Data published in ChEMBL document CHEMBL4011621, “A Novel Series of Highly Potent Small Molecule Inhibitors of Rhinovirus Replication” (J Med Chem, 2017).
Activity calls are given as the source filed them. The calls are words filed in the database; no cut-off is given here.

Experiments:
[1] = test system: rhinovirus A16; assay: Antiviral activity against Human rhinovirus A16 infected in human H1HeLa cells assessed as protection against virus induced cytopathic effect after 3 days by MTT assay; type: functional, cell-based; settings: Rhinovirus A, H1-HeLa, 72 h
Procedure, shortened: (§1)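 CPE-reduction assay in H1HeLa cells plated 2 d before. Equal volumes of virus and compound were added and held at 33 °C for 3 d under CO2. Supernatant was removed, then MTT was added for 1 h at 37 °C. Formazan was dissolved and read at 540 nm against a 690 nm reference. Survival was scaled between uninfected untreated wells (100%) and virus-only wells (0%); mean ± SD, three experiments.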

[2] = test system: rhinovirus B14; assay: Antiviral activity against Human rhinovirus B14 infected in H1HeLa cells assessed as decrease in viral dsRNA at 6 times EC50 treated every 1 hr for 6 hrs after infection by DAPI staining based immunofluorescence assay; type: functional, cell-based
Procedure, shortened: (§2)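 Cells were infected with hRV type 14 or type 16 at MOI 1. Compound was given 1 h before infection, at infection (0 h), or at later hourly time points. At 9 h post-infection, cells were fixed in ice-cold methanol–acetone 3:1 and stained with anti-dsRNA antibody (J2), an Alexa Fluor 488 anti-mouse secondary and DAPI, then imaged. Infected-cell count over total nuclei was expressed as % of untreated virus control; mean ± SD, three experiments.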

[3] = test system: rhinovirus B14; assay: Antiviral activity against Human rhinovirus B14 infected in human H1HeLa cells assessed as protection against virus induced cytopathic effect after 3 days by MTT assay; type: functional, cell-based; settings: Rhinovirus B, H1-HeLa, 72 h
[4] = test system: rhinovirus A21; assay: Antiviral activity against Human rhinovirus A21 infected in human H1HeLa cells assessed as protection against virus induced cytopathic effect after 3 days by MTT assay; type: functional, cell-based; settings: Rhinovirus A, H1-HeLa, 72 h; procedure, shortened: as §1
[5] = Cytotoxicity against human H1HeLa cells assessed as decrease in cell viability after 3 days by MTT assay; type: cell-based, H1-HeLa
[6] = Antiviral activity against Human rhinovirus A71 infected in human H1HeLa cells assessed as protection against virus induced cytopathic effect after 3 days by MTT assay; type: functional, cell-based; settings: Rhinovirus A, H1-HeLa, 72 h; procedure, shortened: as §1
[7] = Selectivity index, ratio of CC50 for human H1HeLa cells to EC50 for Human rhinovirus B14 infected in human H1HeLa cells; type: toxicity, cell-based; settings: read-out: Ratio CC50/EC50
Procedure, shortened: (§3)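 H1HeLa cells plated 2 d ahead; virus plus compound (equal volumes) incubated 33 °C, 3 d, CO2. MTT 1 h at 37 °C, A540/A690. Survival scaled between uninfected untreated (100%) and virus-only (0%) wells to give EC50. CC50 = 50% cell death by MTT in H1HeLa. SI = CC50/EC50; at least three independent experiments.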

[8] = Selectivity index, ratio of CC50 for human H1HeLa cells to EC50 for Human rhinovirus A21 infected in human H1HeLa cells; type: toxicity, cell-based; settings: read-out: Ratio CC50/EC50; procedure, shortened: as §3
[9] = Selectivity index, ratio of CC50 for human H1HeLa cells to EC50 for Human rhinovirus A71 infected in human H1HeLa cells; type: toxicity, cell-based; settings: read-out: Ratio CC50/EC50; procedure, shortened: as §3
[10] = test system: Poliovirus 3; assay: Antiviral activity against Human poliovirus 3 infected in human HeLa cells assessed as protection against virus induced cytopathic effect after 2 days by MTT assay; type: functional, cell-based; settings: Enterovirus C, 48 h
Procedure, shortened: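 HeLa cells; MTT-based CPE reduction. Virus and compound added in equal volumes, incubated 37 °C for 2 d in CO2. Supernatant removed, MTT 1 h at 37 °C, formazan dissolved, absorbance 540 nm (690 nm reference). Uninfected untreated wells = 100% survival, virus-only = 0%. EC50 = 50% inhibition; means ± SD, three experiments.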

[11] = Cytotoxicity aganist human HeLa cells assessed as decrease in cell viability after 2 days by MTT assay; type: cell-based
[12] = Selectivity index, ratio of CC50 for human HeLa cells to EC50 for human poliovirus 3 infected in human HeLa cells; type: toxicity, cell-based; settings: read-out: Ratio CC50/EC50
Procedure, shortened: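 SI = CC50/EC50 in HeLa cells. CC50 = 50% cell death by MTT. EC50 = 50% inhibition of PV3 CPE by MTT after 2 d at 37 °C, survival scaled to uninfected (100%) and virus-only (0%) wells. At least three independent experiments.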

[13] = test system: rhinovirus B14; assay: Antiviral activity against Human rhinovirus B14 infected in H1HeLa cells assessed as decrease in viral dsRNA at 6 times EC50 treated every 1 hr for 9 hrs after infection by DAPI staining based immunofluorescence assay; type: functional, cell-based; procedure, shortened: as §2
[14] = test system: rhinovirus B14; assay: Antiviral activity against Human rhinovirus B14 infected in H1HeLa cells assessed as decrease in viral dsRNA at 6 times EC50 treated 1 hr prior to infection by DAPI staining based immunofluorescence assay; type: functional, cell-based; procedure, shortened: as §2
[15] = test system: rhinovirus B14; assay: Antiviral activity against Human rhinovirus B14 infected in H1HeLa cells assessed as decrease in viral dsRNA at 6 times EC50 treated simultaneously with infection by DAPI staining based immunofluorescence assay; type: functional, cell-based; procedure, shortened: as §2
[16] = test system: rhinovirus A16; assay: Antiviral activity against Human rhinovirus A16 infected in H1HeLa cells assessed as decrease in viral dsRNA at 6 times EC50 treated 1 hr prior to infection by DAPI staining based immunofluorescence assay; type: functional, cell-based; procedure, shortened: as §2
[17] = test system: rhinovirus A16; assay: Antiviral activity against Human rhinovirus A16 infected in H1HeLa cells assessed as decrease in viral dsRNA at 6 times EC50 treated simultaneously with infection by DAPI staining based immunofluorescence assay; type: functional, cell-based; procedure, shortened: as §2
[18] = test system: rhinovirus B14; assay: Antiviral activity against Human rhinovirus B14 harboring VP1 A150V/E276K double mutant infected in human HeLa Rh cells assessed as protection against virus induced cytopathic effect after 3 days by MTT assay; type: functional, cell-based
[19] = test system: rhinovirus B14; assay: Antiviral activity against Human rhinovirus B14 harboring VP1 C199Y mutant infected in human HeLa Rh cells assessed as protection against virus induced cytopathic effect after 3 days by MTT assay; type: functional, cell-based
[20] = Cytotoxicity against human HeLa Rh cells assessed as decrease in cell viability after 3 days by MTT assay; type: cell-based
[21] = test system: rhinovirus A16; assay: Antiviral activity against Human rhinovirus A16 infected in H1HeLa cells assessed as decrease in viral dsRNA at 6 times EC50 treated every 1 hr for 9 hrs after infection by DAPI staining based immunofluorescence assay; type: functional, cell-based; procedure, shortened: as §2

Structure (SMILES)	EC50 [3] [nM]	EC50 [4] [nM]	CC50 at 72 h [5] [nM]	EC50 [6] [nM]	selectivity ratio [7]	selectivity ratio [8]	selectivity ratio [9]	EC50 [10] [nM]	CC50 at 48 h [11] [nM]	selectivity ratio [12]	also measured
CCOC(=O)/C=C/[C@H](C[C@@H]1CCNC1=O)NC(=O)[C@@H](CC(=O)[C@@H](NC(=O)c1cc(C)on1)C(C)C)Cc1ccc(F)cc1 [RUPINTRIVIR]	–	–	–	–	–	–	–	–	–	–	EC50 [1]: 30 nM; Activity [2]: Active
CCOC(=O)c1sc2cc(Oc3cccc(C(=O)NC)c3)ccc2c1C	3400	85	5100	150	1.5	60	34	380	7700	20	–
CNC(=O)c1cc(Oc2ccc3ccc(C(=O)OC)cc3c2)ccn1	11000	2000	53500	1600	4.9	27	33	44	33800	770	–
CNC(=O)c1cc(Oc2ccc3c(C)c(C(=O)OC)sc3c2)ccn1	2000	250	10800	1600	5.4	43	6.8	87	15700	180	–
Cc1cc(CCCOc2c(C)cc(-c3noc(C(F)(F)F)n3)cc2C)on1 [PLECONARIL]	75 to 92	73	19700	9.4	210	270	2100	1400	25900	19	Activity [13]: inactive; EC50 [1]: 350 nM; Activity [14]: Active; Activity [15]: Active; Activity [16]: Active; Activity [17]: Active; EC50 [18]: 1490 nM; EC50 [19]: 2310 nM; CC50 at 72 h [20]: > 10000 nM
CNC(=O)c1cc(Oc2ccc3cc(C(=O)OC(C)C)sc3c2)ccn1	1700	1500	45700	13	27	31	3500	6400	45000	7	–
CCOc1noc2cc(OCCC3CCN(c4ccc(C)nn4)CC3)ccc12 [VAPENDAVIR]	–	–	–	–	–	–	–	–	–	–	CC50 at 72 h [20]: 721000 nM
CNC(=O)c1cc(Oc2ccc3c(C)c(C(=O)OC(C)C)sc3c2)ccn1	70 to 83	78	18100	15	220	230	1200	63	9600	150	Activity [13]: inactive; EC50 [1]: 230 nM; Activity [14]: Active; Activity [15]: Active; Activity [16]: Active; Activity [17]: Active; Activity [21]: inactive; EC50 [18]: 264 nM; EC50 [19]: 2370 nM; CC50 at 72 h [20]: > 3000 nM
CCOC(=O)c1sc2cc(Oc3ccnc(C(=O)NC)c3)ccc2c1C	1700	290	50900	340	30	180	150	93	> 100000	> 1100	–
CNC(=O)c1cc(Oc2ccc3c(C)c(C(=O)OC(C)C)n(C)c3c2)ccn1	1900	130	11200	60	5.9	86	190	71	8500	120	–
CCOC(=O)c1ccc2ccc(Oc3ccnc(C(=O)NC)c3)cc2c1	2100	270	20800	48	9.9	77	430	9.5	13200	1400	–
CCOC(=O)c1cc2ccc(Oc3ccnc(C(=O)NC)c3)cc2s1	24600 to 58400	1200 to 1300	> 100000	19	> 1.7	> 77	> 5300	64300	> 100000	> 1.6	–
CCOC(=O)c1cc2ccc(Oc3ccnc(C(=O)NC)c3)c(Cl)c2s1	12400	7700	> 100000	200	> 8.1	> 13	> 500	58700	> 100000	> 1.7	–
C#CC[C@@H](C(=O)N[C@H](/C=C/C(=O)OCC)C[C@@H]1CCNC1=O)n1cccc(NC(=O)c2cc(C)on2)c1=O [IMOCITRELVIR]	45	–	–	–	–	–	–	–	–	–	EC50 [18]: 49 nM; EC50 [19]: 56 nM; CC50 at 72 h [20]: > 3000 nM
CCOC(=O)c1ccc2cc(Oc3ccnc(C(=O)NC)c3)ccc2c1	2100	91	35300	3.5	17	390	10000	410	34100	83	–
CNC(=O)c1cc(Oc2ccc3ccc(C(=O)OC(C)C)cc3c2)ccn1	1800	480	13800	19	7.7	29	730	10	8700	870	–
CNC(=O)c1cc(Oc2ccc3cc(C(=O)OC(C)C)n(C)c3c2)ccn1	820	64	10300	7.1	13	160	1500	9100	46100	5.1	–
CNC(=O)c1cc(Oc2ccc3c(C)c(C(=O)OCC(C)C)sc3c2)ccn1	10100	1500	36600	380	3.6	24	96	2000	28200	14	–
